CHOP UPR activ – activators of apoptotic CHOP UPR arm, primary screen, cell-based, CHO-CHOP luciferase reporter, luminescence, uHTS; UPR activation; percent of tunicamycin response over DMSO baseline; activation, % at 10 µM; 330,000 compounds, 0.34% hits; AID 449763, 2010;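 active means at 10 µM dose, activation of 40% or more, normalized to positive control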;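 further: 100% = tunicamycin at 10 µg/mL and 0% = DMSO alone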
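Material: CHO-CHOP cells, stable luciferase reporter of PERK-eIF2a-CHOP signalling; quantity: 500 reporter cells seeded per well; buffer or medium: F12 medium containing 10% fetal bovine serum; compound: one dose, 10 µM in 0.5% DMSO; incubation: 6 h compound treatment, 37 °C; measured by: Steady-Glo luciferase luminescence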
Hep lipid drop – inhibitors of hepatocyte lipid droplet formation, primary screen, imaging, high-throughput imaging, BODIPY stain | AML12 mouse hepatocytes, oleate lipid droplets | 240,000 compounds, 0.4% hits | AID 1656, 2009 | inhibition, % at 6.5 µM;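 active means lipid droplet intensity inhibited by at least 50%, with more than 500 cells counted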
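Technique: fluorescence imaging, 20x objective, two fields per well / Assay system: AML12 hepatocytes (mouse) / Measure: % inhibition of lipid droplet signal / Doses: 6.5 µM single-point dosing / Incubation: overnight exposure / Reagent: 100 µM oleic acid challenge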
CHOP inhibitor – inhibitors of CHOP promoter induction, primary screen, cell-based, unfolded protein response, luciferase reporter; CHO-K1 CHOP-promoter luciferase, tunicamycin-induced, 15-18 h; AID 2732, 2010; 220,000 compounds, 3.8% hits; inhibition, % at 10 µM;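 active means compounds that reduced the stress-induced luciferase reporter signal by more than about 70% of percent inhibition, limit read from the data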;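 further: 0% = tunicamycin plus vehicle and 100% = wells without tunicamycin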
TMEM16A act – TMEM16A chloride channel activators or potentiators, primary screen, cell-based, HTS. HEK293 TMEM16A/YFP-H148Q/I152L, iodide quench fluorescence; hits give low values. B-score at 10 µM. 340,000 compounds, 0.3% hits;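 active means fluorescence-ratio B-score plate-corrected deviation score at least 3 library SD below zero, with starting fluorescence score within 5 deviations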;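 further: channel opened by trigger with iodide after compound preincubation; score built on the fluorescence ratio of max minus min over baseline; more negative score means more quench and so TMEM16A activation or potentiation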
Target sequence (Q8BHY3 whole entry, looked up): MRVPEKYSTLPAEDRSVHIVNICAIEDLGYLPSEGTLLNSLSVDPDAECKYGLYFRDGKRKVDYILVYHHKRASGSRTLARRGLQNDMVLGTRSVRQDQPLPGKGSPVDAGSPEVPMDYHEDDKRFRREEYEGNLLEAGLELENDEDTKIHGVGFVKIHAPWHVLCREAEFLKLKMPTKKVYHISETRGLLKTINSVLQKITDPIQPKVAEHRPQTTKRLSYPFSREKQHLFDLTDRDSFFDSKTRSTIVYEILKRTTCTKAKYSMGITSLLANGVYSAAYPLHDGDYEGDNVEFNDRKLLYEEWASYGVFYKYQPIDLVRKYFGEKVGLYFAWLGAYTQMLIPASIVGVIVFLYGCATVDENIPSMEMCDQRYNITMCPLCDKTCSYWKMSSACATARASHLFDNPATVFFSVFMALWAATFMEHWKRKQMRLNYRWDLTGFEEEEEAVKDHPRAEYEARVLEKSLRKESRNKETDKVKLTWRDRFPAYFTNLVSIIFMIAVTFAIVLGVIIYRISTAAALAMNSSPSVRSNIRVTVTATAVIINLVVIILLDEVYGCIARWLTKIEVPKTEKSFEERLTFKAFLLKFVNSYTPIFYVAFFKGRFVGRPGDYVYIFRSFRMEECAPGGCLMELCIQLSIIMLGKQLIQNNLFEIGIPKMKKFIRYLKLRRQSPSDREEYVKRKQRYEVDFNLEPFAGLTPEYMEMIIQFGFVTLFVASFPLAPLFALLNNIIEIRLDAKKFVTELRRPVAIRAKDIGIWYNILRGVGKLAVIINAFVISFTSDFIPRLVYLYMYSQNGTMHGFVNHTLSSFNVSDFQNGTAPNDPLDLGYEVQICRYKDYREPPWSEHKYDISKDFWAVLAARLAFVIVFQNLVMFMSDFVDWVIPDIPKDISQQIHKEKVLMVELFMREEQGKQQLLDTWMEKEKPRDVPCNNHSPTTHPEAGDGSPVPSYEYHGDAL
UPR XBP1 act – activators of adaptive XBP1 UPR arm, primary screen, cell-based, CHO-XBP1 luciferase reporter, luminescence, uHTS | AID 463104, 2010 | IRE1-XBP1 UPR activation; percent of tunicamycin response, DMSO as zero | 330,000 compounds, 0.33% hits | activation, % at 20 µM;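 active means versus positive control, 20 µM dose yields 30% or more activation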;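 further: 100% = tunicamycin at 10 µg/mL and 0% = DMSO only wells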
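Test system: CHO-XBP1 luciferase reporter cells | Buffer or medium: Serum-containing F12 medium, 10% FBS | Schedule: 6 h compound exposure at 37 °C, 5% CO2 | Detection: Steady-Glo luciferase glow luminescence, 10 min after reagent addition | Read-out basis: Activation, % of tunicamycin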
ANO1 block – TMEM16A chloride channel inhibitors, primary screen, cell-based, HTS. Anoctamin-1 (Mus musculus), Q8BHY3. HEK293 TMEM16A/YFP iodide influx fluorescence, ionomycin. normalized B-score (activity score, 25-100; higher = stronger inhibition) at 10 µM. 310,000 compounds, 1.2% hits;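 active means ratio plate-corrected score three or more library SD toward inhibition, starting fluorescence score within five deviations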;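 further: score derived from kinetic fluorescence span divided by baseline fluorescence per well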
CHOP confirm – retest of CHOP induction inhibitors, confirmation, cell-based | 2,100 compounds, 45% hits | inhibition, % at 10 µM | CHO-CHOP promoter luciferase reporter, tunicamycin-induced, luminescence | shares compounds with CHOP inhibitor;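 active means mean of three repeat readings of reporter signal inhibition above a set limit, cut at about 70% in these data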;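 further: 0% = tunicamycin plus vehicle and 100% = wells lacking tunicamycin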
Active calls of the source: *; i = inactive; . = no result shown. The list is not random: actives were taken first. Their share in the collection is about 4.2%.

SMILES	CHOP UPR activ	Hep lipid drop	CHOP inhibitor	TMEM16A act	UPR XBP1 act	ANO1 block	CHOP confirm
c1cc2c(cc1C1CCCCC1)c1c3n2CCCNC3CCC1 (stereo not given)	32.2	-1.5	.	i	7.8	i	-44.5
Cn1c(COc2ccccc2)nnc1SCC(=O)Nc1ccc(N2CCOCC2)c(Cl)c1	1.1	9.5	24.0	i	-0.9	i	.
Cc1cccc(C(=O)OCC(=O)Nc2ccc3c(c2)OCCO3)c1O	2.5	.	.	i	-1.8	.	.
Cc1ccc(-c2nn(CCC(N)=O)c(=O)c3ccccc23)cc1	2.1	2.1	.	i	-3.8	i	.
Clc1ccc(CSc2ccc(-c3ccccn3)nn2)cc1	4.7	3.8	31.5	i	-1.1	i	.
CCOc1ccc2nc(NC(=O)CSc3nnnn3C3CCCCC3)sc2c1	1.3	-4.9	107.1*	i	-1.3	i	110.4*
CCNc1cc2n(c(=O)n1)CCc1cc(OC)c(OC)cc1-2	-1.4	.	-7.7	i	-0.1	i	.
CCOC(=O)c1cccc(NC(=O)CSc2nnc(COc3ccccc3C)o2)c1	-1.3	.	107.6*	i	0.0	i	12.0
CC(COc1ccc(/C=C/c2ccccc2)cc1)[N+](C)(C)C (stereo not given)	4.7	.	2.0	i	-5.0	i	.
N#CC1=C(N)C(C#N)(C#N)C(c2cccnc2)C2CC(c3ccccc3)CC=C12 (stereo not given)	0.3	.	96.3*	i	-4.3	i	32.7
CC/C(=N/Nc1cccc(C)c1)c1cnnc(SC)n1	0.8	.	96.9*	i	3.4	i	-70.6
Cc1nn(-c2ccc(C(F)(F)F)cn2)c(C)c1Oc1ccccc1O	0.8	-6.7	100.0*	-33.8*	-0.6	i	101.6*
CCC1C(c2ccccc2)N(C)C(c2ccccc2)CC1(O)c1ccccc1 (stereo not given)	0.2	2.6	99.2*	i	9.4	i	43.3
O=C(/C=C/c1ccccc1)NC(=S)NNC(=O)Cc1cccs1	-0.8	-1.0	104.0*	i	0.0	i	41.1
CCOC(=O)c1c(C)sc2c1N(C(=O)CCl)c1cc(Cl)ccc1S2	14.3	.	.	i	-6.9	i	-24.3
O=C(CSc1nnc(Cc2ccccc2)n1-c1cccc(Cl)c1)NNC(=O)Cc1ccccc1	-0.2	-2.5	9.4	i	-2.6	i	.
COc1ccccc1-c1cc(C(F)(F)F)nc(S(=O)(=O)CCCC(=O)Nc2cc(C)on2)n1	19.7	.	107.9*	i	-7.1	i	124.7*
C[C@H](CO)N1C[C@H](C)[C@@H](CN(C)S(=O)(=O)c2cn(C)cn2)Oc2ccc(NC(=O)NC3CCCCC3)cc2C1=O	-0.4	.	.	.	1.2	.	.
O=C(Nc1ccc(-c2nc3ccccc3s2)cc1)C1=COCCO1	-6.3	-4.5	103.9*	i	-11.1	i	92.1*
CCSc1nc(-c2ccccc2)nc(C(Cl)Cl)n1	26.8	-19.0	106.0*	i	24.7	i	83.8*
Cc1ccc(CNC(=O)c2ccc3c(=O)c(O)c(-c4ccc(C)cc4)[nH]c3c2)cc1	3.0	9.2	103.0*	i	9.8	i	59.8
COc1ccc(CCNC(=O)CSc2nc3[nH]ncc3c(=O)[nH]2)cc1OC	-0.1	5.3	4.7	i	1.1	i	.
CCCCc1ccc(Nc2nc(CCC)cc(=O)[nH]2)cc1	1.4	-25.5	107.3*	i	1.9	i	98.2*
Oc1ccc(-c2nnc(SCC3CCCCC3)o2)cc1	5.6	.	106.5*	i	9.6	i	34.9
N#C/C(=C\c1ccc(OC(=O)c2ccc(Br)s2)cc1)c1nc2ccccc2[nH]1	.	-9.5	100.0*	i	.	i	39.4

Bioassay records (PubChem)
